This is an account of results in PubChem BioAssay AID651651 (Broad Institute, 2012).

Unmarked numbers belong to inactive results.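 The calls were made as follows: active = signal-lowering compounds whose fitted half-effect concentration is no more than twice the top tested dose; inconclusive = flat curve with 30 to 70% inhibition, or poor fit; inactive = the rest.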

This experiment in a line: quencher artefacts in RAD54 branch migration readout – biochemical, Cy5 label, cherry-picked samples, artefact control for RAD54 inhibitor project, dose response (AID 651651). As to conditions: Cy5 DNA fluorescence quench counter-screen; series mostly up to 50 µM; activity change, negative = inhibition: at the top concentration. The procedure, abridged: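 assay system = human RAD54 enzyme | quantity = 30 nM RAD54 in the enzyme mix | buffer or medium = 25 mM Tris pH 7.5, 3 mM MgCl2, 2 mM ATP | also added = branched DNA substrate labelled with Cy5 and BHQ quencher | doses = pinned compound dose series | timing = 60 min reaction, room temperature | signal = fluorescence of the Cy5-labelled DNA substrate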
Background: Counterscreens check selectivity or assay interference.
On to `C/C=C/c1ccc([C@@H]2[C@@H](CO)N3CCCCN(C(=O)Nc4ccc(F)cc4)C[C@H]23)cc1`, for which the “activity change, negative = inhibition” value is -8.63%.
Then `CN(C)c1ccc2c(c1)[C@@H]1C[C@@H](CC(=O)NCc3cc(F)ccc3F)O[C@H](CO)[C@@H]1O2`, with -16.4%; and `COc1ccc(S(=O)(=O)N(C)C[C@@H]2Oc3ccc(NC(=O)Nc4ccc5c(c4)OCO5)cc3C(=O)N([C@H](C)CO)C[C@H]2C)cc1`, with -2.96%; and `COc1ccc(S(=O)(=O)Nc2ccc3c(c2)[C@@H]2C[C@H](CC(=O)NCC4CC4)O[C@H](CO)[C@@H]2O3)cc1`, with 0.179%.
In the case of `Cc1cc(C(=O)Nc2cccc3c2O[C@H](CN(C)Cc2ccc(C(F)(F)F)cc2)[C@@H](C)CN([C@H](C)CO)C3=O)n(C)n1`, the “activity change, negative = inhibition” value is -0.835%.
Consider `COc1ccc(NC(=O)Nc2ccc3c(c2)CC(=O)N([C@H](C)CO)C[C@H](C)[C@H](CN(C)S(=O)(=O)c2ccc(OC)cc2)O3)cc1`, for which the “activity change, negative = inhibition” value is 0.589%.
Then `C[C@@H]1CN([C@H](C)CO)C(=O)c2cc(NC(=O)Nc3ccc4c(c3)OCO4)ccc2O[C@H]1CN(C)Cc1ccc2c(c1)OCO2`, with 3.73%.
`COc1ccc(S(=O)(=O)N(C)C[C@@H]2Oc3ccc(NC(=O)Nc4ccccc4)cc3CC(=O)N([C@@H](C)CO)C[C@@H]2C)cc1`: the “activity change, negative = inhibition” value is 4.69%.
With `COc1ccc(CN(C)C[C@@H]2Oc3ccc(NC(=O)Nc4ccc(F)cc4)cc3C(=O)N([C@H](C)CO)C[C@H]2C)cc1` the figure was -5.42%.
With `COc1ccc(S(=O)(=O)N(C)C[C@@H]2Oc3ccc(NC(=O)NC(C)C)cc3CC(=O)N([C@@H](C)CO)C[C@@H]2C)cc1` the figure was 6.96%.
With `COc1ccc(CN(C)C[C@@H]2Oc3ccc(NC(=O)NC4CCCCC4)cc3C(=O)N([C@@H](C)CO)C[C@H]2C)cc1` the figure was 1.54%; with `Cc1ccc(S(=O)(=O)N(C)C[C@@H]2Oc3ccc(NC(=O)NC(C)C)cc3C(=O)N([C@H](C)CO)C[C@H]2C)cc1`, -17.6%; with `Cc1noc(C)c1NC(=O)Nc1ccc2c(c1)C(=O)N([C@@H](C)CO)C[C@@H](C)[C@H](CN(C)C(=O)Nc1cccc3ccccc13)O2`, 1.39%.
Turning to `COc1ccc(CN(C)C[C@@H]2Oc3ccc(NC(=O)Nc4ccc(OC)cc4)cc3C(=O)N([C@H](C)CO)C[C@H]2C)cc1`, the “activity change, negative = inhibition” value is -7.79%.
Consider `COc1ccc(CN(C)C[C@@H]2Oc3ccc(NC(=O)Nc4ccc5c(c4)OCO5)cc3C(=O)N([C@H](C)CO)C[C@H]2C)cc1`, for which the “activity change, negative = inhibition” value is -3.25%.
Then `CN(C)c1ccc2c(c1)[C@@H]1C[C@@H](CC(=O)NCCN3CCCCC3)O[C@H](CO)[C@@H]1O2`, with -12.3%; and `COc1ccc(S(=O)(=O)N(C)C[C@@H]2Oc3ccc(NC(=O)Nc4ccc(C(F)(F)F)cc4)cc3C(=O)N([C@H](C)CO)C[C@H]2C)cc1`, with -12.7%; and `C[C@H]1CN([C@@H](C)CO)C(=O)Cc2cc(NC(=O)Nc3cccc4ccccc34)ccc2O[C@H]1CN(C)S(=O)(=O)c1ccc(Cl)cc1`, with -1.16% [at 46 µM].
Then `C[C@@H]1CCCCO[C@@H](CN(C)S(C)(=O)=O)[C@H](C)CN([C@H](C)CO)C(=O)c2cc(NC(=O)Nc3ccc4c(c3)OCO4)ccc2O1`, with 4.79%; and `COc1ccc(CN(C)C[C@@H]2Oc3ccc(NC(=O)Nc4ccccc4)cc3C(=O)N([C@H](C)CO)C[C@H]2C)cc1`, with -5.83%; and `COc1ccc(CN(C)C[C@@H]2Oc3ccc(NC(=O)Nc4ccc(OC)cc4)cc3C(=O)N([C@@H](C)CO)C[C@H]2C)cc1`, with -9.24%.
Then `O=C(C[C@@H]1C[C@H]2c3cc(NC(=O)CC4CC4)ccc3O[C@H]2[C@@H](CO)O1)NCc1ccc(Cl)cc1`, with -16.4%; and `CN(C)c1ccc2c(c1)[C@@H]1C[C@H](CC(=O)NCCN3CCCCC3)O[C@H](CO)[C@@H]1O2`, with -7.07%.
For `COc1ccc(C#Cc2ccc([C@H]3[C@@H](CO)N4CCCCN(C(=O)Nc5cccc(F)c5)C[C@H]34)cc2)cc1`, the “activity change, negative = inhibition” value is -11.1%.
Then `C[C@H]1CCCCO[C@@H](CN(C)C(=O)Nc2ccc3c(c2)OCO3)[C@@H](C)CN([C@@H](C)CO)C(=O)c2cc(NC(=O)Nc3ccc(C(F)(F)F)cc3)ccc2O1`, with -9.86%; and `CN(C)c1ccc2c(c1)[C@H]1C[C@H](CC(=O)NCCN3CCCCC3)O[C@@H](CO)[C@H]1O2`, with 0.661%.
With `COc1ccc(CN(C)C[C@@H]2Oc3ccc(NC(=O)Nc4c(C)noc4C)cc3C(=O)N([C@H](C)CO)C[C@H]2C)cc1` the figure was 1.69%; with `COc1ccc(CN(C)C[C@@H]2Oc3ccc(NC(=O)Nc4ccccc4)cc3C(=O)N([C@@H](C)CO)C[C@H]2C)cc1`, 0.045%; with `CN(C)CC(=O)Nc1ccc2c(c1)[C@@H]1C[C@H](CC(=O)NC3CCCCC3)O[C@@H](CO)[C@@H]1O2`, -8.2%.
Then `C[C@H](NC(=O)C[C@H]1C[C@H]2c3cc(NC(=O)c4cccnc4)ccc3O[C@H]2[C@@H](CO)O1)c1ccccc1`, with -2.79%.
